Drawing on PubChem BioAssay AID504846 (Johns Hopkins Ion Channel Center, 2011), this text covers outcome for five molecules.

Calls of active or inactive are those of the source.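 Rule for the calls: active = blocks the KCNK9 potassium channel at some tested concentration and gives a dose response curve; inactive = the rest.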

Potassium channel subfamily K member 9 (Homo sapiens), sequence (Q9NPC2 whole entry, looked up): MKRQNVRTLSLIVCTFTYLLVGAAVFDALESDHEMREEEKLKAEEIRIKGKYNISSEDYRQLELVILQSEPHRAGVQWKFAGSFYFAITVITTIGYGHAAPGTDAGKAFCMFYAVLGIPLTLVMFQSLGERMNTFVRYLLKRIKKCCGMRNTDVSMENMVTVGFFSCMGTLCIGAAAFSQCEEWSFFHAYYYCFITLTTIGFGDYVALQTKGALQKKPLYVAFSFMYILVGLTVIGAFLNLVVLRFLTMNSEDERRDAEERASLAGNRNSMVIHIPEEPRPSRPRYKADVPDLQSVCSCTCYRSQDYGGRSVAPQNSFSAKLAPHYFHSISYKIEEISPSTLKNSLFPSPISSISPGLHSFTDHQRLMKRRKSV

For this assay, the target named is Potassium channel subfamily K member 9 (Homo sapiens) (UniProt Q9NPC2). Briefly: concentration-dependent TASK-3 (KCNK9) blockade – HEK293 cells, thallium flux, SAR follow-up (AID 504846). The following applies: HEK293-KCNK9, FluxOR thallium flux fluorescence; series mostly up to 30 µM. A digest of the protocol:
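assay system = HEK293 cells stably expressing KCNK9, loaded with FluxOR thallium-sensitive dye | probe or stimulus = K2SO4 and Tl2SO4 flux stimulus (stock 25 mM, 7 mM) | dosing = concentration-response series | timing = 20 min room-temperature compound exposure, 110 s post-stimulus read | measured by = kinetic FluxOR thallium-flux fluorescence measurement | repeats = replicate dose series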
Regarding `Cc1cccc(NC(=O)c2ccccc2NC(=O)c2ccccc2)c1`, the molecule was classed as inactive.
In the case of `Cc1cccc(NC(=O)c2cccc(NC(=O)c3ccccc3)c2)c1` it was “inactive”; in that of `Cc1cccc(C(=O)Nc2ccccc2C(=O)Nc2ccccc2)c1`, “inactive”; in that of `Cc1cccc(C(=O)Nc2cccc(C(=O)Nc3ccccc3)c2)c1`, “inactive”.
As to `Cc1cccc(C(=O)Nc2ccc(C(=O)Nc3ccccc3)cc2)c1`, the molecule was called inactive.
